Measurements as given in ChEMBL document CHEMBL1137002, “Synthesis and electrochemistry of 2-ethenyl and 2-ethanyl derivatives of 5-nitroimidazole and antimicrobial activity against Giardia lamblia” (J Med Chem, 2009).
The source made the active and inactive calls. The rule behind the calls is not given here.

Experiments:
[1] = Therapeutic index, ratio of IC50 for human HeLa cells to EC50 for Giardia lamblia trophozoites isolates; format: cell-based; conditions: read-out: Ratio IC50/EC50
Giardia intestinalis [2] = experiment: Antigiardial activity against Giardia lamblia trophozoites isolates after 2 days by bactiter-glo viability assay; format: functional, organism-based; conditions: Giardia duodenalis, 48 h
HeLa = experiment: Cytotoxicity against human HeLa cells after 2 days by Alamar blue assay; format: cell-based; conditions: 48 h
Giardia intestinalis [3] = experiment: Antigiardial activity against metronidazole-sensitive Giardia lamblia isolate 713 trophozoite after 2 days by bactiter-glo viability assay; format: functional, organism-based; conditions: Giardia duodenalis, isolate 713, 48 h
In short: (§1)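 Trophozoites from mid-log cultures in TYI-S-33 with 10% bovine serum and 1 mg/mL bovine bile, grown anaerobically. Mz-resistant lines kept on 50 μM Mz but grown without it for 2–3 days beforehand. 1000–2000 cells/well, 1:3 serial dilutions, final 20 μM to 0.4 nM. 2 days at 37 °C anaerobically. ATP luminescence read-out. EC50 taken by graphic extrapolation of concentration–response curves. Mean ± SE of three experiments.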

Giardia intestinalis [4] = experiment: Antigiardial activity against metronidazole-resistant Giardia lamblia isolate 713 trophozoite after 2 days by bactiter-glo viability assay; format: functional, organism-based; conditions: Giardia duodenalis, isolate 713, 48 h; in short: as §1
Giardia intestinalis [5] = experiment: Antigiardial activity against metronidazole-sensitive Giardia lamblia isolate 106 trophozoite after 2 days by bactiter-glo viability assay; format: functional, organism-based; conditions: Giardia duodenalis, isolate 106, 48 h; in short: as §1
Giardia intestinalis [6] = experiment: Antigiardial activity against metronidazole-resistant Giardia lamblia isolate 106 trophozoite after 2 days by bactiter-glo viability assay; format: functional, organism-based; conditions: Giardia duodenalis, isolate 106, 48 h; in short: as §1
Giardia intestinalis [7] = experiment: Antigiardial activity against Giardia lamblia GS/M trophozoites infected in C57BL/6 mouse assessed as reduction in live trophozoite number in small intestine at 10 mg/kg, po administered as 5 doses for 3 days relative to control; format: functional; conditions: Giardia duodenalis
In short: (§2)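 Adult C57BL/6 mice infected orally with G. lamblia GS/M trophozoites; from 2 days post-infection, five oral gavage doses over 3 days (10 or 2 mg/kg), with controls given methylcellulose/PBS vehicle. Day 5: whole small intestine opened, placed in PBS on ice 10 min, shaken, and live trophozoites counted by hemocytometer under phase contrast. Mean ± SE of 3–7 animals; t test versus vehicle controls, p < 0.05.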

Giardia intestinalis [8] = experiment: Antigiardial activity against Giardia lamblia GS/M trophozoites infected in C57BL/6 mouse assessed as parasite eradication in small intestine at 10 mg/kg, po administered as 5 doses for 3 days; format: functional, organism-based; set-up: dose 10 mg/kg; conditions: Giardia duodenalis; in short: as §2
Mus musculus = experiment: Toxicity in C57BL/6 mouse at 10 mg/kg, po after 3 days; format: organism-based; set-up: dose 10 mg/kg, route oral; conditions: in vivo, 72 h
In short: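 G. lamblia GS/M-infected adult C57BL/6 mice were watched for clinically observable untoward effects across the 3-day treatment period, which consisted of five oral gavage doses at 10 mg/kg in methylcellulose/PBS given from day 2 after infection.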

Giardia intestinalis [9] = experiment: Antigiardial activity against Giardia lamblia GS/M trophozoites infected in C57BL/6 mouse assessed as reduction in live trophozoite number in small intestine at 2 mg/kg, po administered as 5 doses for 3 days; format: functional, organism-based; set-up: dose 2 mg/kg; conditions: Giardia duodenalis; in short: as §2

| Structure (SMILES) | selectivity ratio [1] | EC50 (Giardia intestinalis [2]; read-out: pEC50 (converted)) [nM] | IC50 (HeLa) [nM] | EC50 (Giardia intestinalis [3]) [nM] | EC50 (Giardia intestinalis [4]) [nM] | EC50 (Giardia intestinalis [5]) [nM] | EC50 (Giardia intestinalis [6]) [nM] | Activity (Giardia intestinalis [7]) | Activity (Giardia intestinalis [8]) | Activity (Mus musculus) | EC50 (Giardia intestinalis [2]; read-out: EC50) [nM] | Activity (Giardia intestinalis [9]) |
| --- | --- | --- | --- | --- | --- | --- | --- | --- | --- | --- | --- | --- |
| Cc1cccc(/C=C/c2ncc([N+](=O)[O-])n2C)c1 | 776 | 39.8 | 30900 | – | – | – | – | – | – | – | – | – |
| Cn1c([N+](=O)[O-])cnc1C(Br)C(Br)c1ccc(Br)cc1 (configuration not stated) | 23 | 347 | 7940 | 479 | 182 | 2880 | 214 | – | – | – | – | – |
| COc1cccc(/C=C/c2ncc([N+](=O)[O-])n2C)c1 | > 646 | 155 | > 100000 | – | – | – | – | – | – | – | – | – |
| Cn1c([N+](=O)[O-])cnc1/C=C/c1ccccc1 | > 2570 | 38.9 | > 100000 | 525 | 20.4 | 398 | 55 | Active | Active | Non-toxic | – | – |
| Cn1c([N+](=O)[O-])cnc1/C=C/c1ccc2c(c1)OCO2 | 1070 | 69.2 | 74100 | – | – | – | – | – | – | – | 69 | – |
| COc1ccc(/C=C/c2ncc([N+](=O)[O-])n2C)c(OC)c1OC | > 162 | 617 | > 100000 | – | – | – | – | – | – | – | – | – |
| Cn1c([N+](=O)[O-])cnc1/C=C/c1ccsc1 | > 1020 | 97.7 | > 100000 | 1050 | 24.5 | 389 | 91.2 | – | – | Non-toxic | – | – |
| Cn1c([N+](=O)[O-])cnc1/C=C/c1ccccc1-c1ccccc1 | > 117 | 851 | > 100000 | 4570 | 347 | 1230 | 537 | – | – | – | – | – |
| Cn1c([N+](=O)[O-])cnc1CCc1ccc(Br)cc1 | 85 | 1150 | – | – | – | – | – | – | – | – | 1150 | – |
| Cn1c([N+](=O)[O-])cnc1/C=C/c1cccs1 | 1120 | 81.3 | 91200 | – | – | – | – | – | – | – | – | – |
| CCOC(OCC)c1ccc(/C=C/c2ncc([N+](=O)[O-])n2C)cc1 | 1860 | 52.5 | – | 708 | 32.4 | 200 | 64.6 | – | – | – | – | – |
| Cn1c([N+](=O)[O-])cnc1/C=C/c1cccc(Br)c1 | 1860 | 46.8 | 87100 | 126 | 32.4 | 115 | 42.7 | – | – | – | – | – |
| Cc1ccccc1/C=C/c1ncc([N+](=O)[O-])n1C | 1350 | 69.2 | – | – | – | – | – | – | – | – | – | – |
| CC(=O)OC(c1ccc(Br)cc1)C(OC(C)=O)c1ncc([N+](=O)[O-])n1C (configuration not stated) | 436 | 224 | – | – | – | – | – | – | – | – | – | – |
| Cn1c([N+](=O)[O-])cnc1/C=C/c1ccc2ccccc2c1 | 1620 | 60.3 | – | – | – | – | – | – | – | – | – | – |
| Cn1c([N+](=O)[O-])cnc1/C=C/c1ccccc1Br | 1480 | 49 | 72400 | 117 | 18.2 | 282 | 41.7 | – | – | – | – | – |
| Cn1c([N+](=O)[O-])cnc1CCc1ccccc1 | > 474 | 209 | > 100000 | 5010 | 102 | 2570 | 174 | – | – | Non-toxic | – | – |

| Structure (SMILES) | selectivity ratio [1] | EC50 (Giardia intestinalis [2]; read-out: pEC50 (converted)) [nM] | IC50 (HeLa) [nM] | EC50 (Giardia intestinalis [3]) [nM] | EC50 (Giardia intestinalis [4]) [nM] | EC50 (Giardia intestinalis [5]) [nM] | EC50 (Giardia intestinalis [6]) [nM] | Activity (Giardia intestinalis [7]) | Activity (Giardia intestinalis [8]) | Activity (Mus musculus) | EC50 (Giardia intestinalis [2]; read-out: EC50) [nM] | Activity (Giardia intestinalis [9]) |
| --- | --- | --- | --- | --- | --- | --- | --- | --- | --- | --- | --- | --- |
| Cc1ccc(CCc2ncc([N+](=O)[O-])n2C)cc1 | > 357 | 282 | > 100000 | – | – | – | – | – | – | – | – | – |
| Cn1c([N+](=O)[O-])cnc1/C=C/c1cccc(I)c1 | 339 | 93.3 | – | – | – | – | – | – | – | – | – | – |
| Cn1c([N+](=O)[O-])cnc1/C=C/c1cccc2ccccc12 | 1000 | – | 100000 | – | – | – | – | – | – | – | 100 | – |
| CC(=O)OC(c1ccc(C)cc1)C(OC(C)=O)c1ncc([N+](=O)[O-])n1C (configuration not stated) | > 319 | 316 | > 100000 | 5130 | 174 | 3090 | 513 | – | – | – | – | – |
| Cn1c([N+](=O)[O-])cnc1C(O)C(O)c1ccc(Br)cc1 (configuration not stated) | 208 | 447 | 91200 | – | – | – | – | – | – | – | – | – |
| Cn1c([N+](=O)[O-])cnc1/C=C/c1ccccc1I | > 1660 | 60.3 | > 100000 | – | – | – | – | – | – | – | – | – |
| Cn1c([N+](=O)[O-])cnc1/C=C/c1ccccc1Cl | > 1380 | 72.4 | > 100000 | 115 | 30.2 | 251 | 60.3 | – | – | – | – | – |
| Cc1ccc(C(Br)C(Br)c2ncc([N+](=O)[O-])n2C)cc1 (configuration not stated) | 174 | 64.6 | 11200 | – | – | – | – | – | – | – | – | – |
| Cn1c([N+](=O)[O-])cnc1/C=C/c1ccc(Br)cc1 | 1480 | 49 | 72400 | 91.2 | 8.13 | 200 | 72.4 | inactive | – | Non-toxic | – | inactive |
| Cn1c([N+](=O)[O-])cnc1/C=C/c1ccc(Cl)cc1 | 1740 | 52.5 | 91200 | 145 | 36.3 | 257 | 72.4 | – | – | – | – | – |
| Cn1c([N+](=O)[O-])cnc1/C=C/c1cccc(Cl)c1 | 1380 | 21.9 | 30200 | – | – | – | – | – | – | – | – | – |
| Cn1c([N+](=O)[O-])cnc1/C=C/c1ccc(OC(F)(F)F)cc1 | 112 | 741 | 83200 | – | – | – | – | – | – | – | – | – |
| Cn1c([N+](=O)[O-])cnc1/C=C/c1ccco1 | 2750 | 33.9 | – | 490 | 20.4 | 363 | 35.5 | Active | Active | Non-toxic | – | – |
| Cn1c([N+](=O)[O-])cnc1/C=C/c1ccc(Cl)cc1Cl | > 427 | 234 | > 100000 | – | – | – | – | – | – | – | – | – |
| Cc1ccc(C(O)C(O)c2ncc([N+](=O)[O-])n2C)cc1 (configuration not stated) | > 120 | 832 | > 100000 | – | – | – | – | – | – | – | – | – |
| Cc1ccc(/C=C/c2ncc([N+](=O)[O-])n2C)cc1 | – | 162 | > 100000 | – | – | – | – | – | – | – | – | – |
| Cc1cc(C)c(/C=C/c2ncc([N+](=O)[O-])n2C)c(C)c1 | 32 | 339 | – | 1290 | 229 | 427 | 204 | – | – | – | – | – |
